pIC50: −log10 of the molar value. Calls of active or inactive are those of the source. The calls are words filed in the database; no cut-off is given here.
How the values were obtained:
[1] = Cytotoxicity against mouse peritoneal macrophages assessed as cell viability after 24 hrs by MTT assay; format: cell-based; parameters: concentration or dose not given beside the values; details: peritoneal macrophage cell
Procedure, shortened: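 Mouse peritoneal macrophages were plated at 2 × 10⁵ cells/well. After adherence, the medium was replaced with compound-containing medium for 24 h at 37 °C, 5% CO₂, with medium-plus-DMSO controls. Viability was read by MTT colorimetric assay.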

Leishmania major [2] = test: Antileishmanial activity against promastigote form of Leishmania major MRHO/IR/75/ER after 24 hrs by MTT assay; format: functional, organism-based
Procedure, shortened: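 Early-log promastigotes (2 × 10⁶/mL) were incubated with serial drug dilutions for 24 h at 25 °C in phenol red-free RPMI 1640 with 10% FBS, 2 mM glutamine and antibiotics, pH ~7.2. MTT at 0.5 mg/mL was added for 4 h at 37 °C, formazan was dissolved in DMSO and read at 492 nm. Controls received medium plus DMSO. IC₅₀ came from linear regression over ≥2 independent triplicate experiments, given as mean ± SD.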

Leishmania major [3] = test: Antileishmanial activity against amastigote form of Leishmania major MRHO/IR/75/ER in mouse peritoneal macrophages assessed as decrease in infectivity index after 24 hrs; format: functional, organism-based
Procedure, shortened: (§1)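 Mouse peritoneal macrophages were seeded on glass coverslips at 1 × 10⁶ per well, and non-adherent cells were washed off after 1 h. Stationary-phase promastigotes were added at 3 per macrophage for 2 h at 37 °C in CO₂, then unbound parasites were washed away. Cells got drug-containing medium for 24 h and were then methanol-fixed and Giemsa-stained, counting 60 cells per well. Infectivity index = % infected macrophages × mean amastigotes per infected cell. Two sets of experiments were run.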

Leishmania major [4] = test: Antileishmanial activity against amastigote form of Leishmania major MRHO/IR/75/ER in mouse peritoneal macrophages assessed as decrease in number of amastigotes per macrophage after 24 hrs; format: functional, organism-based; procedure, shortened: as §1
Leishmania major [5] = test: Antileishmanial activity against amastigote form of Leishmania major MRHO/IR/75/ER in mouse peritoneal macrophages assessed as decrease in macrophage infectivity after 24 hrs; format: functional, organism-based; procedure, shortened: as §1
[6] = Leishmania major, MRHO/IR/75/ER, 24 h

Cn1c([N+](=O)[O-])cnc1-c1nnc(N2CCN(C(=O)c3cccs3)CC2)s1
Activity [1]: Non-toxic | pIC50 (Leishmania major [2]; [6]): 4.59

Cn1c([N+](=O)[O-])cnc1-c1nnc(N2CCN(C(=O)c3ccc(Br)s3)CC2)s1
Activity [1]: Non-toxic | pIC50 (Leishmania major [2]; [6]): 4.80

Cn1c([N+](=O)[O-])cnc1-c1nnc(N2CCN(C(=O)c3ccc(Cl)cc3)CC2)s1
Activity [1]: Non-toxic | pIC50 (Leishmania major [2]; [6]): 4.37

Cn1c([N+](=O)[O-])cnc1-c1nnc(N2CCN(C(=O)c3ccc(Cl)s3)CC2)s1
Activity [1]: Non-toxic | Activity (Leishmania major [3]): Active | Activity (Leishmania major [4]): Active | pIC50 (Leishmania major [2]; [6]): 5.03 | Activity (Leishmania major [5]): Active

Cn1c([N+](=O)[O-])cnc1-c1nnc(N2CCN(C(=O)c3ccccc3)CC2)s1
Activity [1]: Non-toxic | Activity (Leishmania major [3]): Active | Activity (Leishmania major [4]): Active | pIC50 (Leishmania major [2]; [6]): 4.98 | Activity (Leishmania major [5]): Active

Cn1c([N+](=O)[O-])cnc1-c1nnc(N2CCN(C(=O)c3cccc(Cl)c3)CC2)s1
Activity [1]: Non-toxic | pIC50 (Leishmania major [2]; [6]): 4.75

Cn1c([N+](=O)[O-])cnc1-c1nnc(N2CCN(C(=O)c3ccccc3Cl)CC2)s1
Activity [1]: Non-toxic | pIC50 (Leishmania major [2]; [6]): 4.69

MEGLUMINE ANTIMONATE
Activity [1]: 40% | pIC50 (Leishmania major [2]): 4.09
